Experimental data of several laboratories.
Each line is one published result; the experiments were not run side by side. Values after ≈ are worked out from the molar mass of the structure shown.

| Structure (SMILES) | organism | test | test system | setting | endpoint | value |
| --- | --- | --- | --- | --- | --- | --- |
| C#Cc1cccc(O)c1C=NNC(=O)c1ccc(Br)cc1 | Aspergillus fumigatus | microbial growth |  | 48 h, pH 6.5 | MIC80 | > 32 µg/mL |
| C=C(CN(C(=O)c1c(C(F)F)nn(C)c1F)C1CC1)c1ccc(Cl)cc1Cl | Ustilaginoidea virens | microbial growth |  | 12 h | EC50 | 0.0232 µg/mL (≈ 0.0555 µM) |
| C#Cc1ccc(C=NNC(=O)c2ccc(Br)c(Br)c2)c(O)c1 | Aspergillus fumigatus | microbial growth |  | 48 h, pH 6.5 | MIC80 | > 16 µg/mL |
| O=[N+]([O-])NC(=S)NN=Cc1ccc(Br)cc1 | Leishmania major | parasite growth | J774.A1 | 72 h, intracellular, amastigote | IC50 | 424 µM |
| O=C(O)c1cn(C2CC2)c2cc(N3CCNCC3)c(F)cc2c1=O | Enterococcus faecalis | microbial growth | VRE | drug-resistant strain | MIC | < 1 µg/mL |
| C#Cc1ccc(C=NNC(=O)c2cc(Br)cc(Br)c2O)c(O)c1 | Aspergillus fumigatus | microbial growth |  | 48 h, pH 6.5 | MIC80 | > 16 µg/mL |
| COC(=O)C1=C(C)NC(C)=C(C(=O)OC(C)(C)CN(C)CCC(c2ccccc2)c2ccccc2)C1c1cccc([N+](=O)[O-])c1 (stereo not drawn) | Aspergillus fumigatus | microbial growth, broth dilution |  | 48 h | MIC | > 250 µM |
| C[C@@H](O)[C@H]1C(=O)N2C(C(=O)O)=C(SCCN=CN)C[C@H]12 | Enterococcus faecalis | microbial growth | VRE | drug-resistant strain | MIC | < 1 µg/mL |
| COc1ccc(C=NNC(=S)N[N+](=O)[O-])cc1OC | Leishmania major | parasite growth, MTT |  | 72 h, promastigote | IC50 | 1200 µM |
